Data: ChEMBL document CHEMBL1148734, “Structure-activity relationships of phenyl-furanyl-rhodanines as inhibitors of RNA polymerase with antibacterial activity on biofilms” (J Med Chem, 2007)
In brackets after ≈: the same amount, converted by molar mass. Activity calls are given as the source filed them. No cut-off for these calls is given here.

Key:
[1] = test system: Staphylococcus aureus; assay: Antibacterial activity against multidrug resistant Staphylococcus aureus 49589; format: functional
In short: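 Broth microdilution MIC following CLSI. Compounds were predissolved in DMSO and tested as serial 2-fold dilutions at final 100 to 0.4 µg/mL. Inoculum was 5 × 10⁵ CFU/mL, and plates were read after 18 h at 37 °C.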

[2] = test system: Staphylococcus epidermidis; assay: Antibacterial activity against Staphylococcus epidermidis CIP 105777; format: functional
[3] = test system: Escherichia coli; assay: Antibacterial activity against Escherichia coli tolC CGSC 5633; format: functional
[4] = test system: Escherichia coli; assay: Inhibition of RNA polymerase sigma-70 transcription in Escherichia coli at 10 uM; format: functional
[5] = test system: CHO; assay: Cytotoxicity against CHO cells; format: cell-based, Cricetulus griseus; settings: chinese hamster
In short: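 CHO cells grown in RPMI with 5% fetal calf serum, then exposed to compounds 24 h at 37 °C without serum. MTT added at 300 µg/mL final, 3 h at 37 °C dark; acidified isopropanol added, 1 h at room temperature; OD at 595 nm.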

[6] = test system: Staphylococcus aureus; assay: Antibacterial activity against Staphylococcus aureus CIP 76.25; format: functional
[7] = test system: Staphylococcus epidermidis; assay: Antibacterial activity against Staphylococcus epidermidis RP62A; format: functional
[8] = test system: Staphylococcus epidermidis; assay: Antibacterial activity against Staphylococcus epidermidis 40004; format: functional
[9] = test system: Staphylococcus epidermidis; assay: Antibacterial activity against Staphylococcus epidermidis 48155; format: functional
[10] = test system: Streptococcus pneumoniae; assay: Antibacterial activity against Streptococcus pneumoniae CIP 103566; format: functional
[11] = test system: Clostridioides difficile; assay: Antibacterial activity against Clostridium difficile DSM 1296; format: functional
[12] = test system: Bacillus anthracis; assay: Antibacterial activity against Bacillus anthracis 9131; format: functional
[13] = Inhibition of Escherichia coli RNA polymerase sigma-70 factor

Compound | Activity [1] | MIC [2] [µg/mL] | MIC [3] [µg/mL] | inhibition at 10 µM [4] [%] | Activity [5] | also measured
GENTAMICIN | inactive |  |  |  |  | 
C=CCN1C(=O)/C(=C/c2ccc(-c3ccc([N+](=O)[O-])cc3)o2)SC1=S |  | ≥ 100 | ≥ 100 | 3 | >= 100 ug ml-1 | 
C[C@@H]1O[C@@H]1P(=O)(O)O | Active |  |  |  |  | 
C#CCN1C(=O)S/C(=C\c2ccc(-c3ccc(C(=O)O)cc3)o2)C1=O |  | > 100 | > 100 | 100 | >= 100 ug ml-1 | 
NC[C@H]1O[C@H](O[C@H]2[C@H](O)[C@@H](O[C@H]3O[C@H](CO)[C@@H](O)[C@H](N)[C@H]3O)[C@H](N)C[C@@H]2N)[C@H](N)C[C@@H]1O | inactive |  |  |  |  | 
CC(=O)O[C@H]1C[C@@]2(C)[C@@H](C[C@@H](O)[C@H]3[C@@]4(C)CC[C@@H](O)[C@@H](C)[C@@H]4CC[C@@]32C)/C1=C(\CCC=C(C)C)C(=O)O | Active |  |  |  |  | 
Cc1onc(-c2ccccc2)c1C(=O)N[C@@H]1C(=O)N2[C@@H]1SC(C)(C)[C@@H]2C(=O)O | inactive |  |  |  |  | 
C=CCN1C(=O)/C(=C/c2ccc(-c3ccc(O)cc3)o2)SC1=S |  | 12.5 (≈ 36.4 µM) | 3.13 (≈ 9.11 µM) | 84 | >= 100 ug ml-1 | MIC [6]: 6.25 µg/mL (≈ 18.2 µM); MIC [1]: 25 µg/mL (≈ 72.8 µM); MIC [7]: 12.5 µg/mL (≈ 36.4 µM); MIC [8]: 12.5 µg/mL (≈ 36.4 µM); MIC [9]: 12.5 µg/mL (≈ 36.4 µM); MIC [10]: 25 µg/mL (≈ 72.8 µM); MIC [11]: 50 µg/mL (≈ 146 µM); MIC [12]: 6.25 µg/mL (≈ 18.2 µM)
CN(C)[C@@H]1C(O)=C(C(N)=O)C(=O)[C@@]2(O)C(O)=C3C(=O)c4c(O)cccc4[C@@](C)(O)[C@H]3C[C@@H]12 | inactive |  |  |  |  | 
C=CCN1C(=O)/C(=C/c2ccc(C)o2)SC1=S |  | ≥ 100 | ≥ 100 | 3 |  | IC50 [13]: ≥ 100 µM
O=C(O)c1ccc(-c2ccc(/C=C3\Sc4ccccc4C3=O)o2)cc1 |  | > 100 | > 100 | 30 | >= 100 ug ml-1 | 
C=CCN1C(=O)/C(=C/c2ccc(Cc3ccc(C(=O)O)cc3)o2)SC1=S |  | ≥ 100 | ≥ 100 | 63 | >= 100 ug ml-1 | 
O=C(O)c1cccc(-c2ccc(C=C3C(=O)c4ccccc4C3=O)o2)c1 |  | 50 (≈ 145 µM) | 50 (≈ 145 µM) | 72 | 50 µg/mL | 
CN[C@H](CC(C)C)C(=O)N[C@H]1C(=O)N[C@@H](CC(N)=O)C(=O)N[C@H]2C(=O)N[C@H]3C(=O)N[C@H](C(=O)N[C@H](C(=O)O)c4cc(O)cc(O)c4-c4cc3ccc4O)[C@H](O)c3ccc(c(Cl)c3)Oc3cc2cc(c3O[C@@H]2O[C@H](CO)[C@@H](O)[C@H](O)[C@H]2O[C@H]2C[C@](C)(N)[C@H](O)[C@H](C)O2)Oc2ccc(cc2Cl)[C@H]1O | Active |  |  |  |  | 
CCn1cc(C(=O)O)c(=O)c2cc(F)c(N3CCNCC3)cc21 | inactive |  |  |  |  | 
CCC[C@@H]1C[C@@H](C(=O)N[C@@H]([C@H]2O[C@H](SC)[C@H](O)[C@@H](O)[C@H]2O)[C@H](C)Cl)N(C)C1 | inactive |  |  |  |  | 
C=CCN1C(=O)/C(=C/c2ccc(-c3cccc(Cl)c3)o2)SC1=S |  | ≥ 100 | 12.5 (≈ 34.5 µM) | 76 | >= 100 ug ml-1 | 
C=CCN1C(=O)/C(=C/c2ccc(-c3cc(N)cc(C(=O)O)c3)o2)SC1=S |  | ≥ 100 | ≥ 100 | 71 | >= 100 ug ml-1 | 
CO[C@H]1/C=C/O[C@@]2(C)Oc3c(C)c(O)c4c(O)c(c(/C=N/N5CCN(C)CC5)c(O)c4c3C2=O)NC(=O)/C(C)=C\C=C\[C@H](C)[C@H](O)[C@@H](C)[C@@H](O)[C@@H](C)[C@H](OC(C)=O)[C@@H]1C | inactive |  |  |  |  | 
C=CCN1C(=O)/C(=C/c2ccc(-c3ccc(C(=O)OC)cc3)o2)SC1=S |  | ≥ 100 | ≥ 100 | 10 | >= 100 ug ml-1 | 
C=CCN1C(=O)/C(=C/c2ccc(-c3ccc4c(c3)C(=O)OC4)o2)SC1=S |  | ≥ 100 | ≥ 100 | 5 | 50 µg/mL | 
C=CCN1C(=O)/C(=C/c2ccc(-c3cccc(N)c3)o2)SC1=S |  | ≥ 100 | ≥ 100 | 11 | >= 100 ug ml-1 | 
NCC[C@H](O)C(=O)N[C@@H]1C[C@H](N)[C@@H](O[C@H]2O[C@H](CN)[C@@H](O)[C@H](O)[C@H]2O)[C@H](O)[C@H]1O[C@H]1O[C@H](CO)[C@@H](O)[C@H](N)[C@H]1O | inactive |  |  |  |  | 
